Source: PubChem BioAssay AID720702 (The Scripps Research Institute Molecular Screening Center, 2013)
Screen size: about 370,000 compounds; about 1,200 (0.32%) were called active.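 How the source made its calls: active means inhibition above the mean of all tested compounds plus 3 SD, set per campaign (cut at about 25% in these data); inactive means the rest.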 This excerpt belongs to a sample that is enriched for actives.

These compounds were tested against Tyrosyl-DNA phosphodiesterase 2 (Homo sapiens) (UniProt O95551) (assay: blockers of TDP2 phosphodiesterase activity – biochemical, epi absorbance, recombinant enzyme, primary screen (AID 720702;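 further: 0% = DMSO with enzyme and 100% = buffer with substrate but no TDP2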)). Conditions: recombinant TDP2, T5PNP hydrolysis, p-nitrophenol absorbance 415 nm; at 12.8 µM; active compounds read high.
In short: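 System: recombinant human TDP2 / Amount: 120 nM TDP2 per well / Also added: 5 mM T5PNP chromogenic substrate / Doses: 12.8 µM single point, 1% DMSO / Incubation: 2 h at 37 °C / Detection: p-Nitrophenol epi absorbance / Evaluation: % inhibition relative to enzyme-containing and enzyme-free wells / Repeats: singlicate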

Sequence of Tyrosyl-DNA phosphodiesterase 2 (Homo sapiens) (O95551 whole entry, looked up): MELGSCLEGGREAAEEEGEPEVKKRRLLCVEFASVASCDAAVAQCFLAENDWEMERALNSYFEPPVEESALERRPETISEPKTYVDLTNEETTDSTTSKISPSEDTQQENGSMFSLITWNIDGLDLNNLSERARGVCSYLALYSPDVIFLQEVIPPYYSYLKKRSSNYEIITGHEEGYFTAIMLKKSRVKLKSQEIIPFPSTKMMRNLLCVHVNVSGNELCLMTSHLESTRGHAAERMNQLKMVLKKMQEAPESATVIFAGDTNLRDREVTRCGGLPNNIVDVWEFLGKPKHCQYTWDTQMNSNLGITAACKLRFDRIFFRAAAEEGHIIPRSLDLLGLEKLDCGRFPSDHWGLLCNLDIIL

| SMILES | inhibition |
| --- | --- |
| Nc1nc(O)c(CC(=O)O)s1 | 27.2% (active) |
| CCCCCc1ccc(-c2ccc(OCC)cc2)nc1 | -8.17% (inactive) |
| CCN(CC)CCCN=C(N)N | 1.59% (inactive) |
| CCN1C(=O)c2cccc3c(N)ccc1c23 | 30.9% (active) |
| Cc1ccc(C(=O)Nc2c(-c3ccccc3)[nH][nH]c2=O)cc1 | 44.4% (active) |
| CS(=O)(=O)N1CCCC(C(=O)N2CCOCC2)C1 (stereo unspecified) | 7.83% (inactive) |
| CC1CCCC(NC(=O)c2cc(S(=O)(=O)N3CCCCC3)ccc2Cl)C1C (stereo unspecified) | 5.78% (inactive) |
| NC1=CC(=O)C(=O)c2cccnc21 | 70.4% (active) |
| COc1cccc(Cn2cc(COC(=O)Nc3ccc(F)cc3)nn2)c1 | 4.69% (inactive) |
| C=CCO/N=C(\C)c1c(O)c(C)c(-c2ccccc2)n(-c2ccccc2)c1=O | -4.01% (inactive) |
| COc1ccc(S[C@]2(C(=O)N(C)C)CC(=O)N(c3ccc(OC)cc3)[C@@H]2c2ccc(OC)cc2)cc1 | -13.2% (inactive) |
| Cc1ccc(-n2c(SCC(=O)Nc3ccc(S(=O)(=O)Nc4nccs4)cc3)nnc2-c2ccncc2)cc1 | -0.21% (inactive) |
| CC1CN(CCOc2ccccc2[N+](=O)[O-])CC(C)O1 (stereo unspecified) | 14% (inactive) |
| O=C(COC(=O)Cc1c[nH]c2ccccc12)NCCc1ccccc1 | 24.9% (active) |
| CCOC(=O)c1cccc(NC(=O)CN(C)S(=O)(=O)c2ccc(-c3cocn3)s2)c1 | -8.94% (inactive) |
| COC(=O)[C@]12C[C@H](CC(=O)N3CCOCC3)C(=O)N(Cc3ccc(Cl)cc3Cl)C1=C[C@H](C(C)C)O[C@@H]2C1CC1 | -1.98% (inactive) |
| CCCCNC(=O)C[C@H]1C[C@@]2(C(=O)OC)C(=C[C@H](COCc3ccccc3)O[C@@H]2C)N(Cc2ccc(Cl)cc2Cl)C1=O | -0.01% (inactive) |
| O=S(=O)(Cc1noc(-c2ccc(OC(F)(F)F)cc2)n1)c1ccc(F)cc1 | 1.13% (inactive) |
| CCOC(=O)C1=C(C(=O)OCC)C2N(Cc3ccc(C#N)cc3)c3ccccc3[C@@]23C[C@@H](C(=O)OC)N(S(=O)(=O)c2ccc(F)cc2)C3=N1 (stereo partly specified) | 3.59% (inactive) |
| COCCn1nnnc1C(c1ccccc1Cl)N1CCN(c2ccccc2OC)CC1 (stereo unspecified) | -10.8% (inactive) |
| O=C(NCc1ccc(Cl)cc1)C(=O)NCC1CCCN1S(=O)(=O)c1cccs1 (stereo unspecified) | 6.77% (inactive) |
| CCOc1ccc(C(CC(=O)O)NC(=O)C23CC4CC(CC(C4)C2)C3)cc1OC (stereo unspecified) | 0.7% (inactive) |
| CCOC(=O)Cn1c2c(n(-c3ccc(F)cc3)c1=O)C=C(c1ccccc1)[C@@H](C)C(C(=O)N(C)C1CCCCC1)=C2 | -5.6% (inactive) |
| COc1ccccc1CCn1cnc(-c2ccccc2)c1C(C)C | -1.89% (inactive) |

| SMILES | inhibition |
| --- | --- |
| Cc1nn2cc(-c3ccc(Cl)cc3)cnc2c1Br | 4.6% (inactive) |
| CCOC(=O)N1CCC(C(N)=O)CC1 | 4.66% (inactive) |
| Cc1ccc(C2=CCN(C)C(=O)N2c2ccc(Cl)cc2)cc1 | 8.05% (inactive) |
| NS(=O)(=O)c1ccc(CCNC(=O)c2nc(CS(=O)(=O)c3ccc(Cl)cc3)no2)cc1 | -7.74% (inactive) |
| COC(=O)[C@]12C[C@H](CC(=O)N3CCOCC3)C(=O)N(Cc3ccc(Cl)cc3Cl)C1=C[C@H](COCc1ccccc1)O[C@@H]2C | 12.9% (inactive) |
| Nc1ccc2nn(-c3ccc(Cl)cc3)nc2c1 | 30.9% (active) |
| COc1ccc(NC2=CC(=S)NC(C)(C)C2)cc1 | -0.55% (inactive) |
| CCn1c(=O)n2n(c1=O)[C@@]1(C=C3CCCC[C@H]32)N=C(NC(=O)c2ccccc2)N(Cc2ccccc2)[C@H]1Cc1ccccc1 | 4.32% (inactive) |
| C[C@H]1[C@H](NC(=O)c2cccc(N(C)C)c2)CC[C@@]23CCCN2C(=O)CCC[C@@H]13 | -4.75% (inactive) |
| CC(C)CCNC(=O)C1CCC(CNc2c(N3CCC(C)CC3)c(=O)c2=O)CC1 (stereo unspecified) | -1.37% (inactive) |
| CCOC(=O)c1c(C)oc(C)c(C(=O)OCC)c1=O | -25% (inactive) |
| CC(C)(C)NC(=O)C(c1cccnc1)N(C(=O)c1cnco1)c1ccc(C(C)(C)C)cc1 (stereo unspecified) | 6.07% (inactive) |
| CC(C)Cn1c(N)c(C(=O)NCc2cccs2)c2nc3ccccc3nc21 | 62.4% (active) |
| COc1ccc(Cl)cc1NC(=O)CN1CCN(C(=O)N2CCOCC2)CC1 | 5.78% (inactive) |
| COC(=O)[C@@]12CCCCC3=C1N(CCC3)C(=O)[C@H]2CC(=O)NCc1cccc2ccccc12 | 15.1% (inactive) |
| Cc1ccc(-n2c(SCC(=O)Nc3ccc(S(=O)(=O)Nc4nccs4)cc3)nnc2-c2cccnc2)cc1 | -18.4% (inactive) |
| CCOc1ccc(C(C)NC(=O)CN2C(=O)NC3(CCCCC3)C2=O)cc1OCC (stereo unspecified) | -6.82% (inactive) |
| CCc1ccc(-c2nn(-c3ccccc3)cc2CSC(=N)N)cc1 | -12% (inactive) |
| Cc1nn(-c2ccccc2)c2c1C(c1ccc(F)cc1)C(C#N)=C(N)O2 (stereo unspecified) | 78.5% (active) |
| N#Cc1c(N2CCCCC2)nc(N)c2c(N)nc(SCC(=O)O)cc12 | 7.63% (inactive) |
| COc1cccc(NC(=O)C2C(c3ccccc3)C2(Cl)Cl)c1 (stereo unspecified) | 0.37% (inactive) |
| O=C(OCc1ccccc1)N1CCC2CC1c1ccc(-c3ccc4c(c3)OCO4)cc12 (stereo unspecified) | -3.35% (inactive) |
| O=C(NN1C(=O)C2C3C=CC(O3)C2C1=O)c1ccccc1 (stereo unspecified) | -12.4% (inactive) |
| O=C1CC(c2ccc3c(c2)OCO3)N=C2N(CC3CC3)C/C(=C/c3ccccc3)N12 (stereo unspecified) | 7.53% (inactive) |

| SMILES | inhibition |
| --- | --- |
| O=C(Nc1cccc2c1CCCC2)C1CCN(C(=O)NC2CCCCC2)CC1 | 1.74% (inactive) |
| COC(=O)C1CN(Cc2cn(Cc3ccc(F)cc3)nn2)CCS(=O)(=O)N1Cc1ccc(Cl)cc1 (stereo unspecified) | -3.71% (inactive) |
| Cc1ccsc1C(C(=O)NC1CCCCC1)N(C(=O)Cc1cccs1)C1CC1 (stereo unspecified) | -13.4% (inactive) |
| C=CCN1C(=O)[C@@H](CC(=O)NCCCCc2ccccc2)[C@]2(C(=O)OCC)CCCCC/C=C/12 | 3.84% (inactive) |
| CCCCNC(=O)CCn1nc(-c2ccc(Cl)cc2)ccc1=O | 29.2% (active) |
| O=C(NC1CC1)c1ccc(-c2ccccc2)cc1 | -8.19% (inactive) |
| COC(=O)C1CN(CCc2ccccc2)CCS(=O)(=O)N1Cc1ccc(F)cc1 (stereo unspecified) | -8.99% (inactive) |
| CCOC(=O)c1c(C)n(C)c2ccc(OC)c(NS(=O)(=O)CC)c12 | -7.66% (inactive) |
| COc1ccc2c(c1)C(=O)Nc1cc(Cl)ccc1N2 | -17% (inactive) |
| CC(=O)CCS(=O)(=O)c1ccc(C)c(C)c1 | -9.65% (inactive) |
| CCOC(=O)C1=C(C)OC(N)=C(C#N)C1c1cncc(-c2ccc(F)cc2)c1 (stereo unspecified) | 2.25% (inactive) |
| CCOC(=O)c1c(C)[nH]c2c1-c1ccccc1C(=O)C2=O | 55.1% (active) |
| COc1ccccc1/C=N/N1CCN(Cc2ccccc2Cl)CC1 | -9.24% (inactive) |
| O=C(NCc1ccccc1Cl)C1CCC(CNc2c(N3CCCCC3)c(=O)c2=O)CC1 (stereo unspecified) | 1.69% (inactive) |
| COCCNC(=O)c1ccc(S(=O)(=O)c2ccc(Cl)cc2)c(NC(C)=O)c1 | 27.5% (active) |
| COC(=O)c1ccc(C2C(Oc3ccccc3C)C(=O)N2CCc2ccc(OC)c(OC)c2)cc1 (stereo unspecified) | -12.5% (inactive) |
| O=C1Nc2ccccc2OC1CC(=O)N1CCCCCCC1 (stereo unspecified) | 4.41% (inactive) |
| COc1cccc(CNC(=O)C2CCCN(c3nc4ccccc4o3)C2)c1OC (stereo unspecified) | -1.52% (inactive) |
| COc1ccc(/C=C2/C(=O)N(c3ccccc3)N=C2C)c(OC)c1 | 3.07% (inactive) |
| Cc1cc(C)n2ncc(C(=O)Nc3ccc4c(c3)OCCO4)c2n1 | -3.81% (inactive) |
| CC[C@@H](CCC(=O)N(c1ccccc1)c1ccccc1)C1CC1 | -0.32% (inactive) |
| COc1ccc2c(c1)c(=Cc1ccc(N(C)C)cc1)c1cc(-c3ccccc3)[n+](C)n12 | 28.4% (active) |
| COc1ccc(CCNC(=O)COc2ccc3c(c2)OCO3)cc1 | -6.66% (inactive) |
